From ChEMBL document CHEMBL1125477, “Highly potent and selective heptapeptide antagonists of the neurokinin NK-2 receptor” (J Med Chem, 1992)

What was measured:
[1] = target: Substance-P receptor (Cavia porcellus) (UniProt P30547); experiment: Compound was evaluated for antagonism of contractile response of guinea pig ileum longitudinal smooth muscle (GPI) at tachykinin receptor 1; assay type: functional, tissue-based
In short: (§1)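 Isolated longitudinal smooth muscle of ileum from male Dunkin-Hartley guinea-pigs (300–600 g), killed by concussion and exsanguination. Contraction to SP methyl ester (NK-1 agonist). At least two control agonist curves, then one antagonist concentration per preparation. Concentration-ratio read graphically at half-maximal response. pK_B = log(CR−1) − log[antagonist]. Mean ± SE over four to eight tissues.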

[2] = target: T1, Substance-K receptor (Rattus norvegicus) (UniProt P16610); experiment: Compound was evaluated for antagonism of contractile response of rat colon muscularis mucosae (RC) at tachykinin receptor 2; assay type: functional, tissue-based; settings: Muscularis mucosa
T1 sequence (whole entry): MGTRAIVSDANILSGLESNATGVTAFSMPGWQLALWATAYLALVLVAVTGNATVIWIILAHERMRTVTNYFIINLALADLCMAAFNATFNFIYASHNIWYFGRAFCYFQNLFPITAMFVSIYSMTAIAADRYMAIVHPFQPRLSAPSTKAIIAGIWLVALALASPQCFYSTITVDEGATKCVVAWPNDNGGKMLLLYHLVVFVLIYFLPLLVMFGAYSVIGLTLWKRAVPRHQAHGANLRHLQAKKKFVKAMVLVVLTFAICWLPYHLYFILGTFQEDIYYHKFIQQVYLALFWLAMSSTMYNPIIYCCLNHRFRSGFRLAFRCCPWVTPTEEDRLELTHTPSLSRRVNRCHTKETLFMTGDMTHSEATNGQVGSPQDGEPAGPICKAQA
In short: (§2)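 Colon muscularis mucosae from male AHA rats (250–500 g), killed by concussion and exsanguination. Contraction to neurokinin A (NK-2). At least two control agonist curves, then a single antagonist concentration per tissue. Equiactive agonist concentration-ratio taken at half-maximal response. pK_B = log(CR−1) − log[antagonist]. Mean ± SE over four to eight preparations.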

[3] = target: T2, Neuromedin-K receptor (Rattus norvegicus) (UniProt P16177); experiment: Compound was evaluated for antagonism of contractile response of rat portal vein at tachykinin receptor 3; assay type: functional
T2 sequence (whole entry): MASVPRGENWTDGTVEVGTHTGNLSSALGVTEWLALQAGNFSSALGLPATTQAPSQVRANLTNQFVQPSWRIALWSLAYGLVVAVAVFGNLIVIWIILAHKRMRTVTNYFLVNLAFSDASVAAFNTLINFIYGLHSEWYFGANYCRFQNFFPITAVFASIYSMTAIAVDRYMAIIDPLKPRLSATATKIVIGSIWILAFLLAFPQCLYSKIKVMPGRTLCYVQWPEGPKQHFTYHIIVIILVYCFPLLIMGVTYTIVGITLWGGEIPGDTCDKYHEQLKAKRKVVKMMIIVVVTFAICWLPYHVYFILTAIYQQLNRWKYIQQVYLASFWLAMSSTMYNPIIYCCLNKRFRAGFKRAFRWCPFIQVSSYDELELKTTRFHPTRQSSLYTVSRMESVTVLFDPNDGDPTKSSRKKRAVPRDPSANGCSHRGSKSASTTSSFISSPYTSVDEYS
In short: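 Everted portal vein from male AHA rats (250–500 g). Contraction to senktide (NK-3). Agonist curves were repeated at least twice before exposure to one antagonist concentration per preparation. Concentration-ratio estimated graphically at the half-maximal level. pK_B = log(CR−1) − log(molar antagonist). Mean ± SE of four to eight tissues.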

[4] = target: T1, Substance-K receptor (Rattus norvegicus); experiment: Compound was evaluated for antagonism of contractile response of rat colon muscularis mucosae (RC) at Tachykinin receptor 2; assay type: functional, tissue-based; settings: Muscularis mucosa; in short: as §2
[5] = target: Substance-P receptor (Cavia porcellus) (UniProt P30547); experiment: Compound was evaluated for antagonism of contractile response of guinea pig ileum longitudinal smooth muscle (GPI) at Tachykinin receptor 1; assay type: functional, tissue-based; in short: as §1

Substance-P receptor (Cavia porcellus), sequence (P30547 whole entry): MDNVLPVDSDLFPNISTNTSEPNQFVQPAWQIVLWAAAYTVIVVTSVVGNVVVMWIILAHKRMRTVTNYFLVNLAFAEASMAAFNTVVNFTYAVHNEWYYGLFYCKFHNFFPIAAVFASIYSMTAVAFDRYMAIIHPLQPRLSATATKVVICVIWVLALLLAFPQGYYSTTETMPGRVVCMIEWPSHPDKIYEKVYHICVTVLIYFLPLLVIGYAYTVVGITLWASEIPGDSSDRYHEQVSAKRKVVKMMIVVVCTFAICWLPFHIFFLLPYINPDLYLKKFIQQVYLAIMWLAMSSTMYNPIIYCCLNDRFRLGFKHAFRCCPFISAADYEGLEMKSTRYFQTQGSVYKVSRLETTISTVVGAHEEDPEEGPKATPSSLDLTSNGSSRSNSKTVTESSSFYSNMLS

Row | pKB [1] | pKB [2] | pKB [3] | pKB [4] | pKB [5] | SMILES
1 | 6.9 | 6.5 |  |  |  | CCCC[C@H](NC(=O)[C@H](CC(C)C)NC(=O)[C@@H](Cc1c[nH]c2ccccc12)NC(=O)[C@H](Cc1ccccc1)NC(=O)[C@@H](Cc1c[nH]c2ccccc12)NC(=O)[C@H](C)NC(=O)[C@H](CCCN=C(N)N)NC(=O)OC(C)(C)C)C(N)=O
2 | < 4.6 | 5.7 | 4.9 |  |  | CSCC[C@@H](NC(=O)[C@H](CC(C)C)NC(=O)[C@H]1CCCN1C(=O)[C@H](Cc1ccccc1)NC(=O)[C@@H](Cc1c[nH]c2ccccc12)NC(=O)[C@H](C)NC(=O)[C@@H](N)CCCN=C(N)N)C(N)=O
3 | 4.5 | 5.2 |  |  |  | CCCC[C@H](NC(=O)[C@@H]1CCCN1C(=O)[C@H]1CCCN1C(=O)[C@H](Cc1ccccc1)NC(=O)[C@H]1CCCN1C(=O)[C@H](C)NC(=O)[C@H](CCCN=C(N)N)NC(=O)OC(C)(C)C)C(N)=O
4 | 5.8 | 8.2 | < 4.6 |  |  | CCCC[C@H](NC(=O)[C@@H]1CCCN1C(=O)[C@H]1CCCN1C(=O)[C@H](Cc1ccccc1)NC(=O)[C@@H](Cc1c[nH]c2ccccc12)NC(=O)[C@H](C)NC(=O)[C@H](CCCN=C(N)N)NC(=O)OC(C)(C)C)C(N)=O
5 |  |  |  | 7.6 |  | CCCC[C@H](NC(=O)C1CCCN1C(=O)[C@H]1CCCN1C(=O)[C@H](Cc1ccccc1)NC(=O)[C@@H](Cc1c[nH]c2ccccc12)NC(=O)CCCCNC(=O)OC(C)(C)C)C(N)=O (stereo not given in full)
6 | 6 | 6.2 | < 4.6 |  |  | CCCC[C@H](NC(=O)[C@H](CC(C)C)NC(=O)[C@@H](Cc1c[nH]c2ccccc12)NC(=O)[C@H](Cc1ccccc1)NC(=O)[C@@H](Cc1c[nH]c2ccccc12)NC(=O)[C@H](C)NC(=O)[C@@H](N)CCCN=C(N)N)C(N)=O
7 |  |  |  | 7.2 | < 5.5 | CCCC[C@H](NC(=O)[C@@H]1CCCN1C(=O)[C@H]1CCCN1C(=O)[C@H](Cc1ccccc1)NC(=O)[C@@H](Cc1c[nH]c2ccccc12)NC(=O)[C@H](C)NC(=O)[C@H](N)CCC(=O)OCc1ccccc1)C(N)=O
8 | 4.8 | < 4.6 | < 4.6 |  |  | CCCC[C@H](NC(=O)[C@@H]1CCCN1C(=O)CNC(=O)[C@H](Cc1ccccc1)NC(=O)[C@@H](Cc1c[nH]c2ccccc12)NC(=O)[C@H](C)NC(=O)[C@@H](N)CCCN=C(N)N)C(N)=O
9 | 5.7 | 5.2 |  |  |  | CCCC[C@H](NC(=O)[C@@H]1CCCN1C(=O)[C@H]1CCCN1C(=O)[C@H](Cc1ccccc1)NC(=O)[C@@H](Cc1c[nH]c2ccccc12)NC(=O)[C@H](C)NC(=O)[C@@H](CCCN=C(N)N)NC(=O)OC(C)(C)C)C(N)=O
10 |  |  |  | 5.9 | 4.7 | CCCC[C@H](NC(=O)[C@@H]1CCCN1C(=O)[C@H]1N(C(=O)[C@H](Cc2ccccc2)NC(=O)[C@@H](Cc2c[nH]c3ccccc23)NC(=O)[C@H](C)NC(=O)[C@@H](N)CCCN=C(N)N)CSC1(C)C)C(N)=O
11 | 7.1 | 6.5 |  |  |  | CCCC[C@H](NC(=O)[C@H](CC(C)C)NC(=O)[C@@H](Cc1c[nH]c2ccccc12)NC(=O)[C@H](Cc1ccccc1)NC(=O)[C@@H](Cc1c[nH]c2ccccc12)NC(=O)[C@H](CCC(N)=O)NC(=O)[C@H](CCCN=C(N)N)NC(=O)OC(C)(C)C)C(N)=O
12 | 6.6 | 7.4 |  |  |  | CCCC[C@H](NC(=O)[C@@H]1CCCN1C(=O)[C@H]1CCCN1C(=O)[C@H](Cc1ccccc1)NC(=O)[C@@H](Cc1c[nH]c2ccccc12)NC(=O)[C@H](C)NC(=O)[C@H](CCC(=O)OCc1ccccc1)NC(=O)OC(C)(C)C)C(N)=O
13 | 4.8 | 5.6 |  |  |  | CCCC[C@H](NC(=O)[C@@H]1CCCN1C(=O)[C@H]1CCCN1C(=O)[C@H](Cc1ccccc1)NC(=O)[C@@H](C)NC(=O)[C@H](C)NC(=O)[C@H](CCCN=C(N)N)NC(=O)OC(C)(C)C)C(N)=O
14 | 6.4 | 5.7 |  |  |  | CCCC[C@H](NC(=O)[C@H](CC(C)C)NC(=O)[C@@H](Cc1c[nH]c2ccccc12)NC(=O)[C@H](Cc1ccccc1)NC(=O)[C@@H](Cc1c[nH]c2ccccc12)NC(=O)[C@H](CCC(N)=O)NC(=O)[C@@H](N)CCCN=C(N)N)C(N)=O
15 | 5.1 | 7.5 |  |  |  | CNC(=O)[C@@H]1CCCN1C(=O)[C@H]1CCCN1C(=O)[C@H](Cc1ccccc1)NC(=O)[C@@H](Cc1c[nH]c2ccccc12)NC(=O)[C@H](C)NC(=O)[C@H](CCCN=C(N)N)NC(=O)OC(C)(C)C
16 | < 5 | 6.4 |  |  |  | CCCC[C@H](NC(=O)[C@@H]1CCCN1C(=O)[C@H]1CCCN1C(=O)[C@H](Cc1ccccc1)NC(=O)[C@H](Cc1c[nH]c2ccccc12)NC(=O)[C@H](C)NC(=O)[C@H](CCCN=C(N)N)NC(=O)OC(C)(C)C)C(N)=O
17 | < 4.5 | 6.2 |  |  |  | CSCC[C@H](NC(=O)[C@@H]1CCCN1C(=O)[C@H]1CCCN1C(=O)[C@H](Cc1ccccc1)NC(=O)[C@@H](Cc1c[nH]c2ccccc12)NC(=O)[C@H](C)NC(=O)[C@H](CCCN=C(N)N)NC(=O)OC(C)(C)C)C(N)=O
18 | 6 | 7.1 |  |  |  | CCCC[C@H](NC(=O)[C@@H]1CCCN1C(=O)[C@H]1CCCN1C(=O)[C@H](Cc1ccccc1)NC(=O)[C@@H](Cc1c[nH]c2ccccc12)NC(=O)[C@H](C)NC(=O)[C@@H](CCC(=O)OCc1ccccc1)NC(=O)OC(C)(C)C)C(N)=O
19 |  | 6.4 |  |  |  | CCCC[C@H](NC(=O)[C@@H]1CCCN1C(=O)[C@H]1CCCN1C(=O)[C@H](Cc1ccccc1)NC(=O)[C@@H](Cc1ccccc1)NC(=O)[C@H](C)NC(=O)[C@H](CCCN=C(N)N)NC(=O)OC(C)(C)C)C(N)=O
20 |  |  |  | 7.1 | 4.8 | CCCC[C@H](NC(=O)[C@@H]1CCCN1C(=O)[C@H]1CCCN1C(=O)[C@H](Cc1ccccc1)NC(=O)[C@@H](Cc1c[nH]c2ccccc12)NC(=O)[C@H](C)NC(=O)[C@H](CCCCN)NC(=O)OC(C)(C)C)C(N)=O
21 | 5.3 | 7 |  |  |  | C[C@H](NC(=O)[C@H](CCCN=C(N)N)NC(=O)OC(C)(C)C)C(=O)N[C@H](Cc1c[nH]c2ccccc12)C(=O)N[C@@H](Cc1ccccc1)C(=O)N1CCC[C@@H]1C(=O)N1CCC[C@H]1C(=O)NCC(N)=O
22 | 5.8 | 7.6 |  |  |  | CCCCCNC(=O)[C@@H]1CCCN1C(=O)[C@H]1CCCN1C(=O)[C@H](Cc1ccccc1)NC(=O)[C@@H](Cc1c[nH]c2ccccc12)NC(=O)[C@H](C)NC(=O)[C@H](CCCN=C(N)N)NC(=O)OC(C)(C)C
23 |  |  |  | 6.5 | < 4.5 | CCCC[C@H](NC(=O)[C@@H]1CCCN1C(=O)[C@H]1CCCN1C(=O)[C@H](Cc1ccccc1)NC(=O)[C@@H](Cc1c[nH]c2ccccc12)NC(=O)[C@H](C)NC(=O)[C@H](CCC(=O)O)NC(=O)OC(C)(C)C)C(N)=O
24 | 4.6 | 5.6 |  |  |  | CCCC[C@H](NC(=O)[C@@H]1CCCN1C(=O)[C@H]1CCCN1C(=O)[C@H](Cc1ccccc1)NC(=O)[C@@H](Cc1c[nH]c2ccccc12)NC(=O)[C@H](C)NC(=O)[C@H](CCCN=C(N)N)NC(C)=O)C(N)=O
25 | 6.7 | 7.5 |  |  |  | CCCC[C@H](NC(=O)[C@@H]1CCCN1C(=O)[C@H]1CCCN1C(=O)[C@H](Cc1ccccc1)NC(=O)[C@@H](Cc1c[nH]c2ccccc12)NC(=O)[C@H](C)NC(=O)[C@H](CCCN=C(N)N)NC(=O)OCc1ccccc1)C(N)=O

Row | SMILES | pKB [1] | pKB [2] | pKB [3] | pKB [4] | pKB [5]
26 | CCCC[C@H](NC(=O)[C@@H]1CCCN1C(=O)[C@H]1CCCN1C(=O)[C@H](Cc1ccccc1)NC(=O)[C@@H](Cc1c[nH]c2ccccc12)NC(=O)[C@H](C)NC(=O)[C@H](CCC/N=C(\N)N[N+](=O)[O-])NC(=O)OC(C)(C)C)C(N)=O | 5.5 | 8.2 | 5.2 |  | 
